Measurements of several laboratories.
Lines come from different studies, so protocols differ.
Target: Tyrosine-protein kinase ZAP-70 (ZAP70, Homo sapiens, UniProt P43403)
Sequence (P43403 1-619, as in one of the studies): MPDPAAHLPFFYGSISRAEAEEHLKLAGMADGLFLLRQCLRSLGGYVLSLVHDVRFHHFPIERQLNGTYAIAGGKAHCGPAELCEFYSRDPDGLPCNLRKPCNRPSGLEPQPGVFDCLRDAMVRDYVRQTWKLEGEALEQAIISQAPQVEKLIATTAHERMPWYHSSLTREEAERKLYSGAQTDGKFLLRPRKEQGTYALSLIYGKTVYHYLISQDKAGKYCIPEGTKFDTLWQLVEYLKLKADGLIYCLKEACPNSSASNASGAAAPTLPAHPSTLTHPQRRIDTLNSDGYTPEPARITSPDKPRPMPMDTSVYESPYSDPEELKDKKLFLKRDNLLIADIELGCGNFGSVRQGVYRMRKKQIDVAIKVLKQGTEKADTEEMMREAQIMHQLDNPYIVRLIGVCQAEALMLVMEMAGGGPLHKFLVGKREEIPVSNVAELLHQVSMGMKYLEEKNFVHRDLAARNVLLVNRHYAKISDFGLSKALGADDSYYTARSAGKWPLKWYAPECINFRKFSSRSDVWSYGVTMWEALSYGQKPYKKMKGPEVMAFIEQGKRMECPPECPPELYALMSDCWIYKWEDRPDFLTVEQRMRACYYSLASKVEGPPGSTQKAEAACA

Compound	test	setting	measurement	result
C#Cc1cnc(Nc2ccnc(CO)c2)nc1Nc1ccccc1S(C)(=O)=NC#N (stereo not drawn)	cell-free assay	1 µM	remaining signal	100%
CC(C)S(=O)(=O)c1ccc2nccc(Nc3ccc4sc(C5CCCC5)nc4c3)c2c1	enzyme activity, inhibitor	1 µM	activity vs control	100%
N#Cc1ccc(NC(=O)Nc2ccccc2)cc1	cell-free assay, competition with immobilised ligand	25 µM	remaining binding	91%
Cc1ccc(NC(=O)c2ccnc(C(F)(F)F)c2)cc1-c1cc(OCCO)nc(N2CCOCC2)c1	binding	1 µM	remaining binding	100%
CC#CC(=O)N1CCC[C@H]1c1nc(-c2ccc(C(=O)Nc3ccccn3)cc2)c2c(N)nccn12	enzyme activity, inhibitor	1 µM	inhibition	8%
CN1CCN(C(=O)c2ccc(NC(=O)Nc3ccc(N(C)c4ccnc(Nc5ccc(CS(C)(=O)=O)cc5)n4)cc3)cc2)CC1	binding	1 µM	remaining binding	65%
C=CC(=O)N1CCC([C@@H]2CCNc3c(C(N)=O)c(-c4ccc(Oc5ccccc5)cc4)nn32)CC1	enzyme activity, inhibitor	1 µM	inhibition	2%
CCCCC(=O)Nc1ccc(-c2ccc3ncn(CCC)c(=O)c3c2)cn1	binding, competition with immobilised ligand	0.5 µM	remaining binding	98%
COc1ccc2oc(-c3ccc4nc(N)oc4c3)c/c(=N\c3ccccc3NC(=O)CCN)c2c1	binding	1 µM	remaining binding	88%
